One block for each compound: values may come before it. The source made the active and inactive calls.
Experiments:
[1] = Antitumor activity against mixed-lineage human leukemia cells xenografted in NOD/SCID mouse assessed as inhibition of cancer cell engrafting at 100 mg/kg, po qd administered every other day total of seven doses starting from 8 weeks post grafting measured on day 35; assay type: functional
[2] = Antitumor activity against mixed-lineage human leukemia cells xenografted in NOD/SCID mouse assessed as reduction of CD45+CD33+ cells in bone marrow at 100 mg/kg, po qd administered every other day total of seven doses starting from 8 weeks post grafting measured on day 35 (reference value: 9.8 %); assay type: functional, Leukemia cell; set-up: scale not given: the % may be the effect or the level left
[3] = Antitumor activity against human leukemia stem/progenitor cells xenografted in NOD/SCID mouse assessed as reduction of CD45+CD33+ cells in bone marrow at 100 mg/kg, po qd administered every other day total of seven doses starting from 8 weeks post grafting measured on day 85; assay type: functional; set-up: scale not given: the % may be the effect or the level left
Method in brief: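 NOD/SCID mice, sublethally irradiated (280cGay), received primary AML M5 patient cells via tail vein in PBS 6−10 h later. From 8 weeks after engraftment, aqueous drug was given orally every other day for seven doses. Surviving mice were sacrificed on day 85 post-inoculation, and human CD45⁺CD33⁺ cells in bone marrow were measured by flow cytometry.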

[4] = Antitumor activity against human leukemia stem/progenitor cells xenografted in NOD/SCID mouse assessed as survival rate at 100 mg/kg, po qd administered every other day total of seven doses starting from 8 weeks post grafting measured on day 85; assay type: functional
Method in brief: (§1)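 NOD/SCID mice were sublethally irradiated (280cGay), then 6−10 h later given primary AML M5 patient cells via tail vein in PBS. From 8 weeks postinoculation, aqueous solution was given orally at 100 mg/kg every other day for seven doses. Survival was followed, Kaplan−Meier, n = 6 per treated group and n = 7 untreated controls. Survivors at day 85 had bone marrow analysed for human CD45⁺CD33⁺ cells.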

[5] = Antitumor activity against human leukemia stem/progenitor cells xenografted in NOD/SCID mouse assessed as survival time at 100 mg/kg, po qd administered every other day total of seven doses starting from 8 weeks post grafting (reference value: 43 days); assay type: functional; method in brief: as §1
[6] = Drug degradation in HEPES buffer at pH 7.4 assessed as release of PTL; assay type: physicochemical
Method in brief: (§2)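 A 20 μL aliquot of prodrug solution was added to 980 μL HEPES buffer (pH 7.4, or below 5.0) and incubated at 37 °C. Samples were withdrawn over time, and prodrug and released parent were quantified by HPLC (mean, SD, n = 4).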

[7] = Drug degradation in HEPES buffer at pH <5 assessed as release of PTL; assay type: physicochemical; method in brief: as §2
[8] = tested on: Plasma; assay: Drug metabolism in mouse plasma assessed as release of PTL; assay type: ADME, cell-free
Method in brief: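 A 20 μL aliquot of prodrug solution was added to 980 μL blank mouse plasma and incubated at 37 °C. Prodrug and released parent drug concentrations were measured over time by HPLC (mean, SD, n = 4).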

[9] = Drug degradation in mouse plasma assessed as release of PTL up to 2.5 hrs; conditions: pH 7.4
[10] = Volume of distribution in mouse at 100 mg/kg, iv; assay type: ADME, organism-based; set-up: dose 100 mg/kg, route intravenous; conditions: in vivo
Method in brief: (§3)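 Male Kunming mice (20 2 g) were fasted 12 h with water available. An aqueous solution was dosed po (150 mg/kg) or iv (100 mg/kg), n = 5 per route. Blood was drawn from the orbital veins at set times to measure DMAMCL and released MCL. Parameters come from a noncompartmental model and are given as mean with SD.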

[11] = Cmax in mouse at 100 mg/kg, iv; assay type: ADME, organism-based; set-up: dose 100 mg/kg, route intravenous; conditions: in vivo
Method in brief: (§4)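 Male Kunming mice (20 2 g), fasted 12 h before dosing with water available, given DMAMCL as an aqueous solution iv (n = 5). Blood was drawn from the orbital veins at set times. DMAMCL and MCL in plasma were measured, and parameters were derived by a noncompartmental model.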

[12] = Total clearance in mouse at 100 mg/kg, iv; assay type: ADME, organism-based; set-up: dose 100 mg/kg, route intravenous; conditions: in vivo; method in brief: as §4
[13] = Half life in mouse at 100 mg/kg, iv; assay type: ADME, organism-based; set-up: dose 100 mg/kg, route intravenous; conditions: in vivo; method in brief: as §4
[14] = Mean retention time (0 to infinity) in mouse at 100 mg/kg, iv; assay type: ADME, organism-based; set-up: dose 100 mg/kg, route intravenous; conditions: in vivo; method in brief: as §4
[15] = Mean retention time (0 to t) in mouse at 100 mg/kg, iv; assay type: ADME, organism-based; set-up: dose 100 mg/kg, route intravenous; conditions: in vivo; method in brief: as §4
[16] = AUC (0 to infinity) in mouse at 100 mg/kg, iv; assay type: ADME, organism-based; set-up: time infinity, dose 100 mg/kg, route intravenous; conditions: plasma; method in brief: as §4
[17] = AUC (0 to t) in mouse at 100 mg/kg, iv; assay type: ADME, organism-based; set-up: dose 100 mg/kg, route intravenous; conditions: plasma; method in brief: as §4
[18] = Cmax in mouse at 150 mg/kg, po; assay type: ADME, organism-based; set-up: dose 150 mg/kg, route oral; conditions: in vivo
Method in brief: (§5)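 Male Kunming mice (20 2 g), fasted 12 h before dosing with water available, given DMAMCL as an aqueous solution po (n = 5). Blood was drawn from the orbital veins at set times. Plasma DMAMCL and MCL were followed, and parameters came from noncompartmental analysis.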

[19] = tested on: Mus musculus; assay: Volume of distribution in mouse at 150 mg/kg, po; assay type: ADME, organism-based; set-up: dose 150 mg/kg, route oral; conditions: in vivo; method in brief: as §3
[20] = Total clearance in mouse at 150 mg/kg, po; assay type: ADME, organism-based; set-up: dose 150 mg/kg, route oral; conditions: in vivo; method in brief: as §5
[21] = Half life in mouse at 150 mg/kg, po; assay type: ADME, organism-based; set-up: dose 150 mg/kg, route oral; conditions: in vivo; method in brief: as §5
[22] = Tmax in mouse at 150 mg/kg, po; assay type: ADME, organism-based; set-up: dose 150 mg/kg, route oral; conditions: in vivo; method in brief: as §5
[23] = Mean retention time (0 to infinity) in mouse at 150 mg/kg, po; assay type: ADME, organism-based; set-up: dose 150 mg/kg, route oral; conditions: in vivo; method in brief: as §5
[24] = Mean retention time (0 to t) in mouse at 150 mg/kg, po; assay type: ADME, organism-based; set-up: dose 150 mg/kg, route oral; conditions: in vivo; method in brief: as §5
[25] = AUC (0 to infinity) in mouse at 150 mg/kg, po; assay type: ADME, organism-based; set-up: dose 150 mg/kg, route oral, time infinity; conditions: plasma; method in brief: as §5
[26] = AUC (0 to t) in mouse at 150 mg/kg, po; assay type: ADME, organism-based; set-up: dose 150 mg/kg, route oral; conditions: plasma; method in brief: as §5
[27] = tested on: Homo sapiens; assay: Antitumor activity against human leukemia stem/progenitor cells xenografted in NOD/SCID mouse assessed as reduction of CD45+CD33+ cells in spleen compound pretreated for 18 hrs before grafting process measured after 8 weeks; assay type: functional, tissue-based
Method in brief: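 Fresh primary AML patient cells were exposed for 18 h to saline or compound. Equal numbers of surviving cells were then injected iv into NOD/SCID mice. After 8 weeks the mice were sacrificed, and the spleen CD33⁺CD45⁺ human cells were quantified by flow cytometry, with each animal analysed individually.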

[28] = Cytotoxicity against human CD34+ hematopioetic stem cells at 5 uM by immunostaining method; assay type: cell-based
Method in brief: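 Mononuclear cells were Ficoll-isolated from umbilical cord blood of a normal donor, cryopreserved, then rested in serum-free IMDM for 1 h. Cells were treated for 18 h in IMDM, stained with CD34-APC for 30 min, and labelled with Annexin-V–FITC/PI for 15 min at room temperature. Read by flow cytometry, normalized to vehicle, done in triplicate.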

[29] = Reduction in colony forming units of leukemia stem/progenitor cells at 10 uM after 15 to 20 days; assay type: functional, Homo sapiens
Method in brief: (§6)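 Mononuclear cells from AML patient […] were exposed to drug for 18 h in serum-free IMDM, then plated in triplicate in M3434 methylcellulose. Total colonies (CFC-Mix, CFC-GM, CFC-G, CFC-M, BFU-E) were scored by morphology after 15−20 days.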

[30] = Reduction in colony forming units of leukemia stem/progenitor cells at 5 uM after 15 to 20 days; assay type: functional, Homo sapiens; method in brief: as §6
[31] = Induction of apoptosis in CD34+ leukemia stem/progenitor cells assessed as viable cells at 10 uM using annexin V/propidium iodide by flow cytometry; assay type: functional; conditions: Homo sapiens; read-out: Activity
Method in brief: (§7)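 Primary AML patient cells were exposed to 10 μM compound for 18 h in IMDM, then stained with CD34-APC/CD38-PECy7. Annexin-V–FITC/PI was added and incubated for 15 min at room temperature before flow cytometry. Quadrants were defined as Q1 necrotic, Q2 late apoptotic, Q3 early apoptotic and Q4 viable.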

[32] = Induction of apoptosis in CD34+ leukemia stem/progenitor cells assessed as early apoptotic cells at 10 uM using annexin V/propidium iodide by flow cytometry; assay type: functional, Homo sapiens; method in brief: as §7
[33] = Induction of apoptosis in CD34+ leukemia stem/progenitor cells assessed as late apoptotic cells at 10 uM using annexin V/propidium iodide by flow cytometry; assay type: functional, Homo sapiens; method in brief: as §7
[34] = Induction of apoptosis in CD34+ leukemia stem/progenitor cells assessed as necrotic cells at 10 uM using annexin V/propidium iodide by flow cytometry; assay type: functional, Homo sapiens; method in brief: as §7
[35] = Cytotoxicity against human leukemia stem/progenitor cells assessed as viable CD34+CD38- cells at 10 uM after 18 hrs by annexin-V labeling-based flow cytometry relative to control; assay type: functional
[36] = Cytotoxicity against human leukemia stem/progenitor cells assessed as viable CD34+ cells at 10 uM after 18 hrs by annexin-V labeling-based flow cytometry relative to control; assay type: functional, CD34+ cell
[37] = Cytotoxicity against human leukemia stem/progenitor cells assessed as viable CD34+ cells at 10 uM after 18 hrs by annexin-V labeling-based flow cytometry; assay type: functional, CD34+ cell
[38] = Cytotoxicity against human leukemia stem/progenitor cells assessed as viable CD34+ cells at 5 uM after 18 hrs by annexin-V labeling-based flow cytometry; assay type: functional, CD34+ cell
Method in brief: (§8)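 Primary leukemia cells from AML patient blood were treated for 18 h in serum-free IMDM, then stained with CD34-APC and CD38-PECy7 for 30 min. After washing in cold PBS, cells were labelled with Annexin-V–FITC/PI for 15 min at room temperature and read by flow cytometry. Viability of total and CD34⁺ cells was normalized to untreated controls (mean, SD).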

[39] = Cytotoxicity against human leukemia stem/progenitor cells assessed as cell viability at 5 uM after 18 hrs by annexin-V labeling-based flow cytometry; assay type: functional; conditions: in the assay text read “leukemia cells” for “leukemia stem/progenitor cells”, read-out: Activity; method in brief: as §8
[40] = Cytotoxicity against human HL60/A cells after 18 hrs by annexin-V labeling-based flow cytometry; assay type: functional, cell-based
[41] = tested on: HL-60; assay: Cytotoxicity against human HL60 cells after 18 hrs by annexin-V labeling-based flow cytometry; assay type: functional, cell-based; conditions: HL-60, 18 h
[42] = Cytotoxicity against human leukemia cells assessed as cell viability at 10 uM after 18 hrs by annexin-V labeling-based flow cytometry

Compound: C/C1=C\CC[C@@]2(C)O[C@@H]2[C@H]2OC(=O)[C@@H](CN(C)C)[C@@H]2CC1.O=C(O)/C=C/C(=O)O [(DIMETHYLAMINO)PARTHENOLIDE FUMARIC ACID SALT]
inhibition in vivo at 100 mg/kg [1]: 42%
Activity [2]: 5.7%
Activity [3]: 35%
survival at 100 mg/kg [4]: 17%
Survival [5]: 66 days
Drug degradation [6]: Active
Drug degradation [7]: Not Active
Drug metabolism [8]: Active
Drug degradation [9]: 0.1 µg/mL

Vd [10]: 533 L/kg
Cmax [11]: 10700 ng/mL
clearance [12]: 288 mL/min/kg
half-life [13]: 12.7 h
MRT inf [14]: 6.34 h
MRT last [15]: 1.49 h
AUC(0-inf) [16]: 5850 ng·h/mL
AUC(0-t) [17]: 5490 ng·h/mL
Cmax [18]: 2610 ng/mL
Vd [19]: 265.27 L/kg
CL/F [20]: 376 mL/min/kg
half-life [21]: 7.92 h
Tmax [22]: 0.36 h
MRT inf [23]: 8.28 h
MRT last [24]: 7.59 h
AUC(0-inf) [25]: 6720 ng·h/mL
AUC(0-t) [26]: 6630 ng·h/mL
Compound: C=C1C(=O)O[C@H]2[C@H]1CCC(C)=C1CC[C@@](C)(O)[C@@H]12 [MICHELIOLIDE]
Activity [27]: Active
Activity [28]: Non-toxic
CFU [29]: 0
CFU [30]: 4.5
viability at 10 µM [31]: 1.42%
Activity [32]: 24.2%
Activity [33]: 69.4%
Activity [34]: 0.127%
fold change (FC) [35]: 5.3
fold change (FC) [36]: 3.2
Activity [37]: 2.3%
Activity [38]: 4.2%
viability at 5 µM [39]: 11.7%
IC50 [40]: 6.2 µM
IC50 [41]: 5.5 µM
viability at 10 µM [42]: 8.4%
